Screening data: PubChem BioAssay, several laboratories
ERp5 block: inhibitors of ERp5-driven insulin aggregation, primary screen, biochemical, turbidity, absorbance 650 nm, single point | 350,000 tested, 0.05% active | AID 651711, 2012 | inhibition, % at 9.99 µM | 90 min | Protein disulfide-isomerase A6 (Homo sapiens), Q15084;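 active = mean replicate inhibition above about 25%, with every replicate also reaching it, limit read from the data, passing the limit was not always enough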
PDI turbidity: inhibitors of human PDI, primary screen, biochemical, turbidity, single point, plate reader; 350,000 tested, 0.052% active; PDI insulin aggregation turbidity, A650, 90 min; Protein disulfide-isomerase (Homo sapiens), P07237; inhibition, % at 10 µM;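 active = mean inhibition across replicates of 30% or more, whatever share of single replicates reach that level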
Target sequence (P07237 whole entry, looked up): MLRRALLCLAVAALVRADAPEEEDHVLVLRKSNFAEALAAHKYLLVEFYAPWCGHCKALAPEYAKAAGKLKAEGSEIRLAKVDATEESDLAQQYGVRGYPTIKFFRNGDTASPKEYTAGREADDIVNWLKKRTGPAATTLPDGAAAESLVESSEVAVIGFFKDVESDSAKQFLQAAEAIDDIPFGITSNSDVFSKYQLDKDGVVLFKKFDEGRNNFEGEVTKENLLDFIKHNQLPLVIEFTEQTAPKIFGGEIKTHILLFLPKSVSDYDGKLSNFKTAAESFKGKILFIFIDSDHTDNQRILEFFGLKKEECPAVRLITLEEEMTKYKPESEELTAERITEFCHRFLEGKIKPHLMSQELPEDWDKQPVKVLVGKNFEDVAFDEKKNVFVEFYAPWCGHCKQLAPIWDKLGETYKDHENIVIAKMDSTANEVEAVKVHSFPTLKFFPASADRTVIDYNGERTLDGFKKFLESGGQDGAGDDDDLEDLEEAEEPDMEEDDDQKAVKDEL
TbMetRS inhib: T. brucei MetRS inhibitors, primary screen, biochemical, luminescence; purified T. brucei MetRS, ATP depletion, Kinase-Glo luminescence; 360,000 tested, 0.4% active; AID 624268, 2012; methionyl-tRNA synthetase (Trypanosoma brucei brucei); inhibition, % at 11.9 µM;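 active = inhibition above a per-plate cutoff of the control wells' mean inhibition plus 3 SD, cut at about 5.5% in these data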;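 also: 0% = DMSO wells median and 100% = median of wells with control inhibitor compound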
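Material: T. brucei methionyl-tRNA synthetase, purified; reagent: substrates ATP, L-methionine and bulk Escherichia coli tRNA; dosing: 11.9 µM single point; timing: 15 min plus 2 h at 25 °C; detection: luminescence of leftover ATP; evaluation: % inhibition; control set: DMSO-only wells as low control; replicates: singlicate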
Tb MetRS conf: T. brucei MetRS inhibitors, confirmation, biochemical, luminescence | shares compounds with TbMetRS inhib | T. brucei MetRS enzyme, luminescence (ATP depletion) | inhibition, % at 11.9 µM | 1,400 tested, 93% active | AID 624412, 2012; in the data active = inhibition above about 7%
Jurkat cytotox: Jurkat T cell cytotoxicity, cytotoxicity control for T. brucei MetRS inhibitor project, luminescence, high throughput; shares compounds with TbMetRS inhib; Jurkat cells viability, ATP luminescence; inhibition, % at 8.3 µM; 1,400 tested, 12% active; in the data active = inhibition above about 15%;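 also: 0% = vehicle and 100% = reference inhibitor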
TbMetRS FP orth: T. brucei MetRS inhibitors, orthogonal assay for T. brucei MetRS inhibitor project, biochemical, fluorescence polarization. shares compounds with TbMetRS inhib. purified T. brucei MetRS. inhibition, % at 11.9 µM. 1,400 tested, 44% active. AID 651607, 2012; in the data active = inhibition above about 17%;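 also: 0% = vehicle wells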
Active calls of the source: *; / = no result shown. Rows were chosen to be rich in hits. Some 0.4% of all compounds tested hit in one or more screens of this group.

SMILES	ERp5 block	PDI turbidity	TbMetRS inhib	Tb MetRS conf	Jurkat cytotox	TbMetRS FP orth
O=C(CCCN1C(=O)c2ccccc2C1=O)NCCCN1CCOCC1	/	-1.6	-0.7	/	/	/
C[C@H]1CN([C@@H](C)CO)C(=O)Cc2cc(NC(=O)c3ccncc3)ccc2O[C@@H]1CN(C)S(=O)(=O)c1cn(C)cn1	9.7	/	/	/	/	/
Cc1ccc(S(=O)(=O)c2ccc(C)cc2)cc1	6.1	-3.4	0.3	/	/	/
C[C@H](O)[C@@H]1C(=O)N2CCc3c([nH]c4ccccc34)[C@@H]2C[C@@H]1N(C)C(=O)c1cc(Cl)cc(Cl)c1	-5.3	/	12.6*	46.0*	0.4	19.8*
C[C@H](O)[C@@H]1C(=O)N2CCc3c([nH]c4ccccc34)[C@@H]2C[C@@H]1N(C)Cc1ccc2c(c1)OCO2	8.3	-4.8	88.8*	102.2*	0.5	83.2*
CCNC(=O)CCCOc1ccc(Cl)cc1Cl	/	5.1	6.3*	14.1*	3.0	7.7
CCOc1ccc(S(=O)(=O)Nc2cc(Cl)ccc2O)cc1	/	11.8	16.5*	33.4*	10.0	11.2
Cc1nnc(SCc2nc3ccccc3[nH]2)s1	/	-3.1	2.2	/	/	/
C[C@H](CO)N1C[C@H](C)[C@@H](CN(C)Cc2cccnc2)Oc2ncc(-c3ccccc3)cc2C1=O	7.2	/	/	/	/	/
O=C(Nc1cccnc1)c1ccc(COc2cc(Cl)ccc2Cl)o1	/	-2.8	6.8*	15.2*	8.2	18.3*
CNC[C@H]1Oc2cc(C#CCC(C)C)ccc2S(=O)(=O)N([C@H](C)CO)C[C@@H]1C	-6.0	/	/	/	/	/
CCOc1ccc(S(=O)(=O)Nc2cccc(Cl)c2)cc1	/	0.3	0.3	/	/	/
O=S(=O)(O)c1cc(Cl)cc(N=Nc2ccc(O)cc2O)c1O	-5.4	3.3	-0.5	/	/	/
Cc1ccc(S(=O)(=O)NC(=O)C2(C)CCN2C(=O)C2CC2)cc1 (configuration not stated)	1.3	0.6	-0.3	/	/	/
Nc1n[nH]c(N)c1N=Nc1ccccc1F	2.4	10.8	-0.5	/	/	/
COc1ccc(OC)c(-n2c(SCC(=O)NCc3ccco3)nnc2-c2c[nH]c3ccccc23)c1	-0.8	/	9.5*	21.5*	5.5	11.6
C[C@@H]1CN([C@H](C)CO)C(=O)c2cccc(NC(=O)C3CCCCC3)c2O[C@H]1CN(C)C(=O)Nc1ccc(C(F)(F)F)cc1	1.8	/	/	/	/	/
CC(=O)Nc1nc2nc(-c3ccccc3)cc(-c3ccccc3)n2n1	/	0.4	-0.6	/	/	/
COc1cccc(CN2CCCC(C(=O)Nc3ccc(-c4cscn4)cc3)C2)c1 (configuration not stated)	2.5	4.7	7.4*	27.9*	11.5	10.4
CCOC(=O)c1c(C)[nH]c(C)c1C(=O)CSc1nc2ccccc2n1CCC#N	/	2.8	-0.1	/	/	/
COc1ccc(CCn2c(C)cc3c(c2=O)C(c2ccc4c(c2)OCO4)C(C#N)=C(N)O3)cc1OC (configuration not stated)	/	-3.6	15.6*	3.5	5.0	7.2
C[C@H](O)[C@@H]1C(=O)N2CCc3c([nH]c4ccccc34)[C@@H]2C[C@@H]1N(C)C(=O)Nc1cccc2ccccc12	2.9	/	0.6	/	/	/
O=C(C[C@H]1CC[C@@H]2[C@H](COC[C@@H](O)CN2Cc2ccc(Cl)cc2)O1)Nc1nccs1	-0.3	/	/	/	/	/
Cc1ccc2c(c1)[nH]c1c(N3CCN(Cc4ccccc4)CC3)ncnc12	/	4.7	0.3	/	/	/
O=C(COC(=O)CCCOc1ccc(Cl)cc1Cl)NCc1ccccc1	2.9	-12.6	40.4*	56.7*	-5.4	42.9*
SMILES	ERp5 block	PDI turbidity	TbMetRS inhib	Tb MetRS conf	Jurkat cytotox	TbMetRS FP orth
O=C(NCc1ccc2c(c1)OCO2)c1ccc(CSCc2ccc(Cl)cc2)o1	/	-11.9	-0.7	/	/	/
CCN(CC)c1ncnc2c1[nH]c1ccccc12	/	-7.8	-0.2	/	/	/
C=CCn1c(Cc2nc3ccc(Cl)cc3[nH]2)n[nH]c1=S	/	-6.9	6.7*	20.9*	-0.3	14.7
O=C(NCc1ccco1)/C(=C/c1ccc(C(F)(F)F)cc1)c1nc2ccccc2[nH]1	/	10.7	7.7*	5.0	29.9*	-2.8
CC(=O)NC[C@@H]1[C@@H](c2ccc(C3=CCCCC3)cc2)[C@@H](CO)N1C(=O)C1CCC1	-1.2	/	/	/	/	/
COc1ccc(NC(=O)N(C)[C@H]2C[C@H]3c4[nH]c5ccccc5c4CCN3C(=O)[C@H]2CO)cc1	-3.6	4.1	0.4	/	/	/
C[C@@H]1CCCCO[C@H](CN(C)Cc2ccc(C(=O)Nc3ccccc3N)cc2)[C@@H](C)CN([C@H](C)CO)C(=O)c2cc(NS(=O)(=O)c3cccs3)ccc2O1	-3.2	/	/	/	/	/
Cc1ccc(C(=O)N(CC(=O)Nc2ccc(Cl)c(Cl)c2)Cc2ccco2)cc1	/	12.0	0.6	/	/	/
c1ccc2cc3[nH]c(CN4CCOCC4)nc3cc2c1	/	-3.3	6.6*	12.5*	10.2	-1.3
Cc1cc(Cl)ccc1OCCCC(=O)NN	-2.1	-3.5	-0.3	/	/	/
Cc1[nH]c(C)c(S(=O)(=O)Nc2cccc(Cl)c2C)c1C(=O)N1CCCCC1	-1.8	5.2	24.4*	41.1*	0.9	19.8*
Clc1ccccc1OCc1nc(-c2ccccn2)no1	/	21.9	0.5	/	/	/
COc1ccc2[nH]c3c(NCCCOC(C)C)ncnc3c2c1	2.3	1.7	6.2*	17.4*	8.9	10.1
CCCNC(=O)Nc1ccc2c(c1)OC[C@@H](C)N(Cc1cccnc1)C[C@@H](C)[C@H](OC)CN(C)C2=O	4.2	/	/	/	/	/
O=C(N[C@H]1CC[C@H](CC(=O)N2CCCCC2)O[C@H]1CO)c1ccc2c(c1)OCO2	1.9	/	/	/	/	/
CN1C(=O)c2cc(NC(=O)Cc3cccs3)ccc2OC[C@H]2O[C@@H](CC(=O)NCC3CC3)CC[C@@H]21	-5.2	/	/	/	/	/
Clc1ccc(OCCCn2ccnc2)c(Br)c1	/	-1.3	12.8*	21.5*	4.7	12.7
Cc1cc2c(c(=O)n1Cc1ccccn1)C(c1ccc3c(c1)OCO3)C(C#N)=C(N)O2 (configuration not stated)	/	4.3	13.8*	4.1	-9.7	2.5
Cc1ccc(NS(=O)(=O)c2ccc(C(=O)N3CCN(c4ccccn4)CC3)cc2)cc1	/	11.8	-1.7	/	/	/
C[C@@H]1CCCCO[C@H](CN(C)Cc2ccc3c(c2)OCO3)[C@@H](C)CN([C@@H](C)CO)C(=O)c2cc(NS(=O)(=O)c3ccccc3)ccc2O1	-6.0	/	/	/	/	/
